# Laboratory results: ChEMBL document CHEMBL1122046, “Quaternary heterocyclylamino beta-lactams: a generic alternative to the classical acylamino side chain” (1982)
# What was measured:
# Assay type in all cases: functional
# Escherichia coli = assay: MIC against aerobic organism Escherichia coli strain 2891; conditions: Escherichia coli; read-out: MIC
# Procedure, shortened: (§1)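 Agar-dilution MIC in µg/mL against aerobic bacterial strains on tryptocase soy agar, with inoculum applied as spots. Most series used 10^5 cfu per spot, and a later series used 10^4 cfu per spot. In some tables, footnoted strains were instead tested on Mueller-Hinton or nutrient agar. β-Lactamase-producing strains are flagged.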
# Klebsiella aerogenes = assay: Minimum inhibitory concentration against aerobic organism Enterobacter aerogenes strain 2828; procedure, shortened: as §1
# Enterobacter cloacae = assay: Minimum inhibitory concentration against aerobic organism Enterobacter cloacae strain 2646; conditions: Enterobacter cloacae; read-out: MIC; procedure, shortened: as §1
# Klebsiella pneumoniae [1] = assay: Minimum inhibitory concentration against aerobic organism Klebsiella pneumoniae strain 4005; procedure, shortened: as §1
# Morganella morganii = assay: Minimum inhibitory concentration against aerobic organism Morganella morganii strain 2833; conditions: Morganella morganii; read-out: MIC; procedure, shortened: as §1
# Pseudomonas aeruginosa = assay: Minimum inhibitory concentration against aerobic organism Pseudomonas aeruginosa strain 2835; procedure, shortened: as §1
# Proteus mirabilis = assay: Minimum inhibitory concentration against aerobic organism Proteus mirabilis strain 2830; conditions: Proteus mirabilis; read-out: MIC; procedure, shortened: as §1
# Proteus vulgaris = assay: Minimum inhibitory concentration against aerobic organism Proteus vulgaris strain 2829; conditions: Proteus vulgaris; read-out: MIC; procedure, shortened: as §1
# Salmonella = assay: Minimum inhibitory concentration against aerobic organism Salmonella strain 3860; procedure, shortened: as §1
# Staphylococcus aureus [2] = assay: Minimum inhibitory concentration against aerobic organism Staphylococcus aureus strain 2865; procedure, shortened: as §1
# Staphylococcus aureus [3] = assay: Minimum inhibitory concentration against aerobic organism Staphylococcus aureus strain 2868; conditions: Staphylococcus aureus; read-out: MIC; procedure, shortened: as §1
# Enterococcus faecalis = assay: Minimum inhibitory concentration against aerobic organism Streptococcus faecalis strain 2864; procedure, shortened: as §1
# Klebsiella pneumoniae [4] = assay: Minimum inhibitory concentration against aerobic organism Klebsiella pneumoniae strain 2882; conditions: Klebsiella pneumoniae; read-out: MIC; procedure, shortened: as §1
# [5] = Minimum inhibitory concentration against aerobic organism Salmonella schottmuelleri strain 2837; conditions: Salmonella; read-out: MIC; procedure, shortened: as §1
# Shigella = assay: Minimum inhibitory concentration against aerobic organism Shigella species strain 2880; conditions: Shigella; read-out: MIC; procedure, shortened: as §1
SMILES,MIC (Escherichia coli),MIC (Klebsiella aerogenes),MIC (Enterobacter cloacae),MIC (Klebsiella pneumoniae [1]),MIC (Morganella morganii),MIC (Pseudomonas aeruginosa),MIC (Proteus mirabilis),MIC (Proteus vulgaris),MIC (Salmonella),MIC (Staphylococcus aureus [2]),MIC (Staphylococcus aureus [3]),MIC (Enterococcus faecalis),MIC (Klebsiella pneumoniae [4]),MIC [5],MIC (Shigella)
CCO[n+]1ccc(N[C@@H]2C(=O)N3C(C(=O)[O-])=C(CSc4nnnn4C)CS[C@H]23)cc1,0.125 µg/mL,32 µg/mL,1 µg/mL,128 µg/mL,> 128 µg/mL,> 128 µg/mL,> 128 µg/mL,0.25 µg/mL,128 µg/mL,8 µg/mL,> 128 µg/mL,> 128 µg/mL,–,–,–
O=C([O-])C1=C(CO)CS[C@@H]2[C@H](Nc3cc[n+](Cc4ccccc4)cc3)C(=O)N12,0.5 µg/mL,128 µg/mL,1 µg/mL,> 128 µg/mL,> 128 µg/mL,> 128 µg/mL,> 128 µg/mL,< 0.06 µg/mL,> 128 µg/mL,0.5 µg/mL,16 µg/mL,> 128 µg/mL,–,–,–
CN(C)CCn1nnnc1SCC1=C(C(=O)[O-])N2C(=O)[C@@H](Nc3cc[n+](Cc4ccccc4)cc3)[C@H]2SC1,< 0.06 µg/mL,0.5 µg/mL,0.25 µg/mL,4 µg/mL,64 µg/mL,> 128 µg/mL,128 µg/mL,0.125 µg/mL,2 µg/mL,0.5 µg/mL,4 µg/mL,128 µg/mL,–,–,–
CC1(C)S[C@@H]2[C@H](NC=[N+]3CCCCCC3)C(=O)N2[C@H]1C(=O)[O-],12.5 µg/mL,64 µg/mL,–,16 µg/mL,> 128 µg/mL,> 128 µg/mL,> 128 µg/mL,0.5 µg/mL,0.125 µg/mL,8 µg/mL,> 100 µg/mL,> 100 µg/mL,100 µg/mL,12.5 µg/mL,12.5 µg/mL
O=C([O-])C1=C(Cl)CS[C@@H]2[C@H](Nc3cc[n+](Cc4ccccc4)cc3)C(=O)N12,0.25 µg/mL,8 µg/mL,4 µg/mL,64 µg/mL,> 128 µg/mL,> 128 µg/mL,> 128 µg/mL,< 0.125 µg/mL,128 µg/mL,2 µg/mL,128 µg/mL,> 128 µg/mL,–,–,–
Cn1nnnc1SCC1=C(C(=O)[O-])N2C(=O)[C@@H](Nc3cc[n+](COCC(Cl)(Cl)Cl)cc3C(=O)[O-])[C@H]2SC1.[Na+],64 µg/mL,> 128 µg/mL,> 128 µg/mL,> 128 µg/mL,> 128 µg/mL,> 128 µg/mL,> 128 µg/mL,> 128 µg/mL,> 128 µg/mL,> 128 µg/mL,> 128 µg/mL,> 128 µg/mL,–,–,–
CC(=O)OCC1=C(C(=O)[O-])N2C(=O)[C@@H](Nc3cc[n+](COCc4ccc([N+](=O)[O-])cc4)cc3)[C@H]2SC1,1 µg/mL,> 128 µg/mL,64 µg/mL,128 µg/mL,> 128 µg/mL,> 128 µg/mL,> 128 µg/mL,1 µg/mL,128 µg/mL,2 µg/mL,8 µg/mL,> 128 µg/mL,–,–,–
O=C([O-])C1=C(C[n+]2ccccc2)CS[C@@H]2[C@H]([N-]c3cc[n+](Cc4ccccc4)cc3)C(=O)N12,< 0.06 µg/mL,2 µg/mL,0.125 µg/mL,32 µg/mL,> 128 µg/mL,64 µg/mL,> 128 µg/mL,0.25 µg/mL,2 µg/mL,0.125 µg/mL,0.5 µg/mL,128 µg/mL,–,–,–
O=C([O-])CSc1nnc(SCC2=C(C(=O)[O-])N3C(=O)[C@@H](Nc4cc[n+](Cc5ccccc5)cc4)[C@H]3SC2)s1.[Na+],< 0.125 µg/mL,0.5 µg/mL,0.05 µg/mL,1 µg/mL,16 µg/mL,128 µg/mL,64 µg/mL,< 0.125 µg/mL,0.25 µg/mL,1 µg/mL,4 µg/mL,> 128 µg/mL,–,–,–
Cn1nnnc1SCC1=C(C(=O)[O-])N2C(=O)[C@@H](Nc3cc[n+](Cc4ccc(F)cc4)cc3)[C@H]2SC1,< 0.06 µg/mL,1 µg/mL,0.125 µg/mL,8 µg/mL,32 µg/mL,> 128 µg/mL,64 µg/mL,0.25 µg/mL,4 µg/mL,0.5 µg/mL,1 µg/mL,128 µg/mL,–,–,–
O=C([O-])C1=C(CSc2cc[n+](Cc3ccccc3)cc2)CS[C@@H]2[C@H]([N-]c3cc[n+](Cc4ccccc4)cc3)C(=O)N12,< 0.06 µg/mL,1 µg/mL,< 0.06 µg/mL,32 µg/mL,> 128 µg/mL,> 128 µg/mL,128 µg/mL,< 0.06 µg/mL,4 µg/mL,< 0.06 µg/mL,0.25 µg/mL,64 µg/mL,–,–,–
Cc1nnc(SCC2=C(C(=O)[O-])N3C(=O)[C@@H](Nc4cc[n+](COCC(Cl)(Cl)Cl)cc4C(=O)[O-])[C@H]3SC2)s1.[Na+],128 µg/mL,> 128 µg/mL,> 128 µg/mL,> 128 µg/mL,> 128 µg/mL,> 128 µg/mL,> 128 µg/mL,16 µg/mL,> 128 µg/mL,64 µg/mL,> 128 µg/mL,> 128 µg/mL,–,–,–
CCOC(=S)SCC1=C(C(=O)[O-])N2C(=O)[C@@H](Nc3cc[n+](Cc4ccccc4)cc3)[C@H]2SC1,1 µg/mL,> 128 µg/mL,4 µg/mL,> 128 µg/mL,> 128 µg/mL,> 128 µg/mL,> 128 µg/mL,8 µg/mL,4 µg/mL,1 µg/mL,4 µg/mL,> 128 µg/mL,–,–,–
O=C(Cc1cccs1)N[C@@H]1C(=O)N2C(C(=O)[O-])=C(C[n+]3ccccc3)CS[C@H]12 [CEPHALORIDINE],> 128 µg/mL,8 µg/mL,> 128 µg/mL,0.25 µg/mL,> 128 µg/mL,> 128 µg/mL,16 µg/mL,> 128 µg/mL,0.5 µg/mL,0.25 µg/mL,4 µg/mL,64 µg/mL,–,–,–
[N-]=[N+]=NCC1=C(C(=O)[O-])N2C(=O)[C@@H](Nc3cc[n+](Cc4ccccc4)cc3)[C@H]2SC1,0.25 µg/mL,8 µg/mL,1 µg/mL,64 µg/mL,> 128 µg/mL,> 128 µg/mL,> 128 µg/mL,< 0.06 µg/mL,1 µg/mL,0.5 µg/mL,2 µg/mL,> 128 µg/mL,–,–,–
